FAS-TE inh – FAS thioesterase domain inhibitors, primary screen, biochemical, fluorescence intensity, uHTS | Fatty acid synthase (Homo sapiens), P49327 | recombinant FAS-TE, OMFH fluorogenic substrate, fluorescence endpoint | inhibition, % at 15 µM | 360,000 tested, 0.67% active;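 active means compounds whose normalised, plate-corrected inhibition of enzyme fluorescence in the single-dose primary screen is 50% or more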;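 further: 0% = DMSO with enzyme and 100% = substrate without enzyme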
hiPSC survival – enhancers of single-cell hiPSC survival, primary screen, ATPlite luminescence. 100% = ROCK inhibitor wells, 0% = DMSO. survival enhancement, % at 20 µM. 360,000 tested, 0.044% active. AID 602274, 2012; in the data active means survival enhancement above about 18%;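 further: cells exposed to compounds for 16 hours before the ATP read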
Arr AP2 block – inhibitors of beta-arrestin/AP2 binding, primary screen, biochemical, GPCR trafficking, flow cytometry; beta-arrestin 1 C-terminal peptide binding to AP2 beta2-adaptin appendage (human); FITC-arrestin peptide / GST-AP2 beads; AP2 beta2 appendage carries R879A mutation; inhibition, % at 10 µM; 340,000 tested, 0.31% active; AID 504490, 2011;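 active means inhibition above a set limit, near 3 SD of compounds lacking own fluorescence, cut at about 54% in these data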;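 further: plate controls were DMSO wells for no effect and 5 µM unlabelled arrestin peptide for full effect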
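System: GST-AP2 R879A bound to glutathione beads, E. coli-expressed. Also added: 50 nM FITC-arrestin peptide. Schedule: compound with beads 12 min RT, then probe 1 h RT. Signal: bead flow cytometry, FITC channel. Read-out basis: percent response.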
SENP1 inh – human SENP1 catalytic domain inhibitors, primary screen, biochemical, FRET, uHTS; Sentrin-specific protease 1 (Homo sapiens), Q9P0U3; recombinant SENP1 catalytic domain, CyPet-SUMO1-YPet FRET cleavage; inhibition, % at 10 µM; 360,000 tested, 0.21% active;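 active means inhibition at least 30% at 10 µM, raw YFP signal under a set limit, fluorescence ratio 0.5 to 1.5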;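 further: 0% = enzyme with DMSO and 100% = no enzyme wells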
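Material: hSENP1 catalytic domain, recombinant; medium: Tris pH 8 with BME, BSA, NP40 and catalase; compound: single concentration of 10 µM compound, 0.5% DMSO final; technique: FRET read of cyan and yellow fluorescence; timing: 50 min enzyme reaction, room temperature, light-protected; reagent: SFCypet-SUMO1-SFYpet substrate at 25 nM; control set: no-enzyme low, enzyme-DMSO high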
H9c2 protect – cardioprotection against H2O2-induced cell death, primary screen, uHTS, H9c2 cells, ATPLite luminescence; H9c2 cardiomyocytes, H2O2 injury protection, 2 h; protection from H2O2 cell death, % at 20 µM; 360,000 tested, 0.63% active;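 active means compounds giving at least 50% protection of heart cells from peroxide-induced death in the single-dose screen, raw or plate-pattern-corrected value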;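 further: 0% = DMSO wells with peroxide and 100% = DMSO wells without peroxide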
GRIN3A LBD mod – binders of NR3A ligand-binding domain, primary screen, biophysical, differential scanning fluorimetry, uHTS | Tm shift relative to glycine control, % at 25 µM | AID 1259313, 2017 | NR3A LBD differential scanning fluorimetry, Tm shift; 0% = protein alone, 100% = glycine-bound protein | 340,000 tested, 2.5% active | Glutamate receptor ionotropic, NMDA 3A (GRIN3A) ligand-binding domain;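 active means melting temperature shift of at least 10% of the positive control shift, at one fixed dose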
* marks the source's active call; other numbers are inactive results; . = not tested or not shown. Rows were chosen to be rich in hits. Some 4% of all compounds tested hit in one or more screens of this group.

SMILES	FAS-TE inh	hiPSC survival	Arr AP2 block	SENP1 inh	H9c2 protect	GRIN3A LBD mod
COc1cccc(C=NNc2nc3ccccc3s2)c1OC	-5	-1	-15	-3	-13	-4
CCOC(=O)C1Oc2ccccc2C(c2ccc(OC)cc2)=C1C(=O)OC (configuration not stated)	16	-2	-21	3	4	13*
CC1CCN(S(=O)(=O)c2cccc(C(=O)Nc3nncs3)c2)CC1	-4	0	18	0	5	17*
COc1ccc(Cl)c(-c2cc(C(=O)Nc3ccc(F)cc3)[nH]n2)c1	5	4	.	-1	-8	.
O=C(OCc1cn([C@H]2CN(C(=O)C3CCCCC3)[C@@H](c3ccccc3)C[C@@H]2O)nn1)c1ccccc1	1	2	.	2	1	.
CC(C)(C)OC(=O)Nc1ccccc1-n1nnnc1C(C(=O)c1ccccc1)N1CCN(c2ccccn2)CC1 (configuration not stated)	.	.	.	-20	.	.
CCCCOc1cccc(C(=O)NC(=S)Nc2cccc(C(F)(F)F)c2)c1	25	2	-9	-1	-4	12*
CN(C)C(CNC(=O)CSc1nc2sc3c(c2c(=O)n1C)CCCC3)c1ccccc1 (configuration not stated)	1	0	2	1	8	1
CCN(CC)S(=O)(=O)c1ccc2oc(C(=O)NC3CC3)c(C)c2c1	-5	0	-2	2	-2	-1
COc1ccc(OCC(=O)Nc2ccc(NC(=O)c3cccs3)cc2)cc1	-4	0	-15	-2	-2	32*
O=C(/C(N=Nc1cccc(C(F)(F)F)c1)=C(/O)c1cccs1)C(F)(F)F	45	0	8	1	-14	17*
CC(C)N(Cc1ccccc1)S(=O)(=O)c1ccc(-n2cccn2)cc1	26	-2	.	-4	-10	.
CCOc1cc(/C=N/NC(=O)c2nn(C)cc2Br)ccc1OCc1ccccc1	8	-2	-4	-1	8	10*
COCCNC(=O)C1(C)CCCN(C(=O)c2cccc(OC(F)(F)F)c2)C1 (configuration not stated)	-9	-1	.	0	6	.
Cc1nc2ccc(NC(=O)c3cccc(S(=O)(=O)N(C)c4ccccc4)c3)cc2s1	24	1	2	-30	-18	18*
O=C1C2(CCCC13COC(c1ccc(O)cc1)OC3)COC(c1ccc(O)cc1)OC2 (configuration not stated)	.	.	.	.	.	26*
CC(C)n1nnnc1C1c2ccccc2C(=O)N1Cc1ccco1 (configuration not stated)	-9	-1	.	2	.	.
O=C(CSc1nnnn1-c1ccc(F)cc1)c1ccc(O)c(O)c1	-1	0	28	-1	54*	1
COc1ccccc1NC(=O)COC(=O)Cn1c(C)csc1=O	-4	13	.	1	2	.
CCOC(=O)c1c(C)nc2c(c1-c1cc(OC)ccc1OC)C(=O)c1ccccc1-2	8	-1	11	1	-2	1
O=C(Nc1cccc(Cl)c1)c1ccc(S(=O)(=O)NCC2CCCO2)cc1 (configuration not stated)	1	0	26	2	-9	21*
CCC1CCCCN1S(=O)(=O)c1ccc(C(=O)Nc2nnc(-c3cccs3)o2)cc1 (configuration not stated)	3	0	17	3	75*	-5
O=C(Nc1ccc(CN2CCOCC2)cc1)c1ccc(-c2cccc(Cl)c2)o1	7	2	1	0	4	2
O=C(Nc1ccc(Cl)c(Cl)c1)c1ccc(Cn2cc(Cl)cn2)cc1	24	2	-5	1	-25	24*
CCC1(c2ccc(F)cc2)NC(=O)N(CC(=O)N2CCN(S(=O)(=O)c3ccc(C)cc3C)CC2)C1=O (configuration not stated)	7	0	-18	2	-14	5
SMILES	FAS-TE inh	hiPSC survival	Arr AP2 block	SENP1 inh	H9c2 protect	GRIN3A LBD mod
Cc1[nH]n(-c2ccc(Br)cc2)c(=O)c1C=Nc1ccc(S(=O)(=O)Nc2nccs2)cc1	10	2	5	2	-17	27*
C=C(C)COc1ccc(-c2n[nH]c(C)c2-c2ccc(Br)cc2)c(O)c1	18	2	-7	-2	-12	32*
O=C(COC(=O)c1cc(-c2ccccc2)nc2ccccc12)Nc1ccc2c(c1)OCO2	25	-1	7	2	4	13*
CC(C)(C)NC(=O)C1C(c2ccc(C(F)(F)F)cc2)=Nc2ccccc2N1C(=O)c1cccc2ccccc12 (configuration not stated)	.	.	.	3	.	.
O=[N+]([O-])c1ccc(N/N=C/c2cccc(O)c2O)c(S(=O)(=O)N2CCOCC2)c1	35	0	36	-55	12	30*
COc1ccc(S(=O)(=O)N2CCc3ccccc3C2)cc1OC	6	-2	-2	1	-2	14*
CCCCCCOC(=O)C1=C(C)NC(=O)NC1c1ccc(O)cc1 (configuration not stated)	1	-2	-4	1	-18	-2
Cc1cc(C(C#N)c2ccc(Cl)cc2)c(Cl)cc1NC(=O)c1cc(I)cc(I)c1O (configuration not stated)	57*	1	9	-2	-40	4
C[C@@H]1CN([C@@H](C)CO)C(=O)CCCn2cc(nn2)CO[C@H]1CN(C)S(=O)(=O)c1cn(C)cn1	-5	-1	.	0	10	.
CCCCNC(=O)C1(C)CCCCN1CC(=O)c1ccc(OC)cc1 (configuration not stated)	-4	-2	.	-16	-2	.
CCOC(=O)c1c(NC(=O)CNC2CCCCC2)sc(C)c1C	22	1	24	-1	-8	13*
CCCCN(Cc1cc2cc(OC)ccc2[nH]c1=O)C(=O)c1ccccn1	-4	-1	0	-1	2	13*
CN(Cc1c(C(=O)N/N=C/c2c(F)cccc2Cl)nnn1-c1nonc1N)c1ccccc1	28	-1	25	1	-10	14*
CC(=O)C[C@@H]1SC[C@H](c2ccccc2)N1S(=O)(=O)c1ccc(C)cc1	.	.	.	2	.	.
CCCCc1ccc(-c2csc(/C(C#N)=C\c3ccc(C)o3)n2)cc1	18	0	-4	-25	0	-1
COc1ccc(Cl)cc1C(=O)Nc1ccc(NC(=O)c2ccco2)cc1	-5	0	-3	2	1	17*

Source: PubChem
